What all share (assay type): functional
For experiment [1], the system named is Mythimna separata. The experiment in a line: Insecticidal activity against fourth-instar larval stage of Mythimna separata (Oriental armyworm) in compound pretreated Zea mays L. Tangyu 10 leaves assessed as mortality at 200 mg/l at 25 +/-1 degC after 2 days. Summed up:
(§1)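 Greenhouse-reared fourth-instar oriental armyworm larvae. Corn (Tangyu 10) leaves laid on moist filter paper in Petri dishes, sprayed with test solution (200 mg/L solution diluted in distilled water), then air-dried. Ten larvae per dish. Held at 25 ± 1 °C; mortality scored dead/alive 2 days post-treatment. Triplicate treatments, Abbott-corrected, 0–100 scale.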

Experiment [2] relates to Mythimna separata. The experiment in a line: Insecticidal activity against fourth-instar larval stage of Mythimna separata (Oriental armyworm) in compound pretreated Zea mays L. Tangyu 10 leaves assessed as mortality at 20 mg/l at 25 +/-1 degC after 2 days. Summed up:
as §1

Experiment [3] deals with Mythimna separata. The experiment in a line: Insecticidal activity against fourth-instar larval stage of Mythimna separata (Oriental armyworm) in compound pretreated Zea mays L. Tangyu 10 leaves assessed as mortality at 50 mg/l at 25 +/-1 degC after 2 days. Summed up:
as §1

The subject of experiment [4] is Mythimna separata. The experiment in a line: Insecticidal activity against fourth-instar larval stage of Mythimna separata (Oriental armyworm) in compound pretreated Zea mays L. Tangyu 10 leaves assessed as mortality at 100 mg/l at 25 +/-1 degC after 2 days. Summed up: as §1
Experiment [5] relates to Mythimna separata. The experiment in a line: Insecticidal activity against fourth-instar larval stage of Mythimna separata (Oriental armyworm) in compound pretreated Zea mays L. Tangyu 10 leaves assessed as mortality at 10 mg/l at 25 +/-1 degC after 2 days. Summed up:
as §1

Experiment [6] concerns Plutella xylostella. The experiment in a line: Insecticidal activity against second-instar larval stage of Plutella xylostella (diamondback moth) in cabbage leaves assessed as mortality at 20 mg/l at 25 +/-1 degC treated for 3 secs before larva infestation measured after 2 days by leaf-dip method. The conditions noted are these: 48 h. Summed up: (§2)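 Greenhouse-reared diamondback moth larvae tested by leaf-dip method at 25 ± 1 °C. Test solution made at 200 mg/L, then diluted with distilled water to working concentrations. Mortality scored dead/alive, corrected with Abbott's formula and expressed on a 0–100 scale.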

Experiment [7] has as its system Plutella xylostella. Put plainly: Insecticidal activity against second-instar larval stage of Plutella xylostella (diamondback moth) in cabbage leaves assessed as mortality at 10 mg/l at 25 +/-1 degC treated for 3 secs before larva infestation measured after 2 days by leaf-dip method. The conditions noted are these: 48 h. Summed up: as §2
The test system of experiment [8] is Plutella xylostella. The experiment in a line: Insecticidal activity against second-instar larval stage of Plutella xylostella (diamondback moth) in cabbage leaves assessed as mortality at 2.5 mg/l at 25 +/-1 degC treated for 3 secs before larva infestation measured after 2 days by leaf-dip method. The conditions noted are these: 48 h. Summed up: as §2
In experiment [9] the test system is Mythimna separata. The experiment in a line: Insecticidal activity against fourth-instar larval stage of Mythimna separata (Oriental armyworm) in compound pretreated Zea mays L. Tangyu 10 leaves assessed as mortality at 5 mg/l at 25 +/-1 degC after 2 days. Summed up:
as §1

Experiment [10] has as its system Plutella xylostella. The experiment in a line: Insecticidal activity against second-instar larval stage of Plutella xylostella (diamondback moth) in cabbage leaves assessed as mortality at 1 mg/l at 25 +/-1 degC treated for 3 secs before larva infestation measured after 2 days by leaf-dip method. The conditions noted are these: 48 h. Summed up: as §2
The test system of experiment [11] is Plutella xylostella. Put plainly: Insecticidal activity against second-instar larval stage of Plutella xylostella (diamondback moth) in cabbage leaves assessed as mortality at 5 mg/l at 25 +/-1 degC treated for 3 secs before larva infestation measured after 2 days by leaf-dip method. The conditions noted are these: 48 h. Summed up: as §2
In experiment [12] the test system is Plutella xylostella. Put plainly: Insecticidal activity against second-instar larval stage of Plutella xylostella (diamondback moth) in cabbage leaves assessed as mortality at 0.125 mg/l at 25 +/-1 degC treated for 3 secs before larva infestation measured after 2 days by leaf-dip method. The conditions noted are these: 48 h. Summed up: as §2
For experiment [13], the system named is Plutella xylostella. Put plainly: Insecticidal activity against second-instar larval stage of Plutella xylostella (diamondback moth) in cabbage leaves assessed as mortality at 0.25 mg/l at 25 +/-1 degC treated for 3 secs before larva infestation measured after 2 days by leaf-dip method. The conditions noted are these: 48 h. Summed up: as §2
In experiment [14] the test system is Plutella xylostella. Put plainly: Insecticidal activity against second-instar larval stage of Plutella xylostella (diamondback moth) in cabbage leaves assessed as mortality at 0.5 mg/l at 25 +/-1 degC treated for 3 secs before larva infestation measured after 2 days by leaf-dip method. The conditions noted are these: 48 h. Summed up: as §2
Experiment [15] concerns Mythimna separata. The experiment in a line: Insecticidal activity against fourth-instar larval stage of Mythimna separata (Oriental armyworm) in compound pretreated Zea mays L. Tangyu 10 leaves assessed as mortality at 2.5 mg/l at 25 +/-1 degC after 2 days. Summed up: as §1
In experiment [16] the test system is Plutella xylostella. The experiment in a line: Insecticidal activity against second-instar larval stage of Plutella xylostella (diamondback moth) in cabbage leaves assessed as mortality at 25 +/-1 degC treated for 3 secs before larva infestation measured after 2 days by leaf-dip method. The conditions noted are these: 48 h. Summed up: as §2

Mortality and LC50 data for 7 compounds are collected here from ChEMBL document CHEMBL3045285, “Synthesis and insecticidal activities of novel anthranilic diamides containing modified N-pyridylpyrazoles” (2010).

Converted amounts (≈) assume the structure as drawn.

`CNC(=O)c1cc(Cl)cc(C)c1NC(=O)c1cc(C(=O)Nc2ccccc2)nn1-c1ncccc1Cl`: in the experiment with Mythimna separata [1], the mortality at 200 µg/mL was 100%. Moreover, the mortality at 20 µg/mL with Mythimna separata [2] came out at 0%. Further, the mortality at 50 µg/mL with Mythimna separata [3] stood at 100%. In the experiment with Mythimna separata [4], the mortality at 100 µg/mL came out at 100%.
For the compound `CNC(=O)c1cc(Cl)cc(C)c1NC(=O)c1cc(C(=O)NC(C)(C)C)nn1-c1ncccc1Cl`, in the experiment on Mythimna separata [1], the mortality at 200 µg/mL stood at 100%. In addition, the mortality at 20 µg/mL with Mythimna separata [2] was 40%. Besides, the mortality at 50 µg/mL with Mythimna separata [3] is 100%. In the experiment on Mythimna separata [4], the mortality at 100 µg/mL came to 100%.
`CNC(=O)c1cc(Cl)cc(C)c1NC(=O)c1cc(C(=O)NC(C)C)nn1-c1ncccc1Cl`: the mortality at 200 µg/mL with Mythimna separata [1] stood at 100%. In the experiment on Mythimna separata [2], the mortality at 20 µg/mL was found to be 60%. The mortality at 50 µg/mL in the experiment on Mythimna separata [3] worked out at 100%. Further, the mortality at 100 µg/mL with Mythimna separata [4] is 100%.
Regarding `CNC(=O)c1cc(Cl)cc(C)c1NC(=O)c1cc(C(=O)NCc2ccccc2)nn1-c1ncccc1Cl`, the mortality at 200 µg/mL in the experiment on Mythimna separata [1] is 100%. In the experiment on Mythimna separata [2], the mortality at 20 µg/mL stood at 20%. For the same compound, in the experiment with Mythimna separata [3], the mortality at 50 µg/mL amounted to 100%. In addition, the mortality at 100 µg/mL with Mythimna separata [4] amounted to 100%.
In the case of `CNC(=O)c1cc(C(=O)Nc2c(C)cc(Cl)cc2C(=O)NC2CC2)n(-c2ncccc2Cl)n1`, the mortality at 10 µg/mL in the experiment with Mythimna separata [5] amounted to 20%; with Plutella xylostella [7], 0%. In addition, the figures for the mortality at 20 µg/mL in the experiment on Plutella xylostella [6] and in the experiment with Mythimna separata [2] were 50% and 100%, respectively. In the experiment with Mythimna separata [1], the mortality at 200 µg/mL stood at 100%. In the experiment on Mythimna separata [3], the mortality at 50 µg/mL came out at 100%. In addition, in the experiment on Mythimna separata [4], the mortality at 100 µg/mL was determined as 100%.
As to `CNC(=O)c1cc(C(=O)Nc2c(C)cc(Cl)cc2C(=O)NC(C)(C)C)n(-c2ncccc2Cl)n1`, the mortality at 10 µg/mL in the experiment on Mythimna separata [5] and in the experiment with Plutella xylostella [7] was 100% throughout. The mortality at 20 µg/mL in the experiment on Plutella xylostella [6] and with Mythimna separata [2] was 100% each time. Moreover, the mortality at 200 µg/mL in the experiment on Mythimna separata [1] is 100%. The mortality at 2.5 µg/mL in the experiment on Plutella xylostella [8] worked out at 100%. The values for the mortality at 5 µg/mL with Mythimna separata [9] and with Plutella xylostella [11] were 40% and 100%, respectively. In the experiment on Plutella xylostella [10], the mortality at 1 µg/mL came to 100%. In addition, in the experiment with Mythimna separata [3], the mortality at 50 µg/mL was 100%. The mortality at 0.125 µg/mL in the experiment on Plutella xylostella [12] stood at 0%. Further, in the experiment with Mythimna separata [4], the mortality at 100 µg/mL was found to be 100%. In addition, the mortality at 0.25 µg/mL in the experiment on Plutella xylostella [13] was found to be 30%. Besides, the mortality at 0.5 µg/mL in the experiment with Plutella xylostella [14] is 85%.
With `CNC(=O)c1cc(Cl)cc(C)c1NC(=O)c1cc(Br)nn1-c1ncccc1Cl` [CHLORANTRANILIPROLE], the mortality at 10 µg/mL in the experiment on Mythimna separata [5] and with Plutella xylostella [7] was 100% each time. For the same compound, the mortality at 20 µg/mL with Plutella xylostella [6] and in the experiment with Mythimna separata [2] was 100% each time. In the experiment with Mythimna separata [1], the mortality at 200 µg/mL turned out to be 100%. Moreover, the mortality at 2.5 µg/mL in the experiment with Plutella xylostella [8] and in the experiment with Mythimna separata [15] was 100% each time. The mortality at 5 µg/mL with Mythimna separata [9] and in the experiment with Plutella xylostella [11] was 100% each time. In addition, the mortality at 1 µg/mL in the experiment on Plutella xylostella [10] turned out to be 100%. Also, the mortality at 50 µg/mL in the experiment with Mythimna separata [3] came out at 100%. Moreover, in the experiment on Plutella xylostella [12], the mortality at 0.125 µg/mL came to 100%. Also, the median lethal concentration (LC50) in the experiment on Plutella xylostella [16] was determined as 3.8 µg/mL (≈ 7.87 µM). Also, the mortality at 100 µg/mL with Mythimna separata [4] was 100%. In addition, in the experiment with Plutella xylostella [13], the mortality at 0.25 µg/mL was 100%. For the same compound, the mortality at 0.5 µg/mL with Plutella xylostella [14] came to 100%.

Broadly, the mortality is the percentage killed. The LC50 is the concentration that kills 50% of the test population.
